Key:
Mus musculus [1] = assay: Initial average tumor weight was measured in mice induced with human mammary carcinoma at a dose of 42 mg/Kg; format: functional
How it was run: (§1)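 MX-1 human mammary carcinoma xenograft implanted under the renal capsule of mice. The study was run at the National Cancer Institute following the procedures of NIH Publication No. 84-2635. Average tumor weight was recorded at the start and end of treatment, and survivors were counted after 11 days. Dosed groups were compared with an untreated control group.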

B16 [2] = assay: Percentage change in cell number of B16 melanoma cells treated with 10e-6 M dose; format: functional, Mus musculus
How it was run: (§2)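 B16 melanoma cells exposed to 10⁻⁵ or 10⁻⁶ M compound for 8 h, then rinsed three times with fresh medium. Cells then grown in drug-free medium for 48 h and counted. Result given as percent change relative to the cell number at time zero. Controls are the average of three experiments.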

B16 [3] = assay: Percentage change in cell number of B16 melanoma cells treated with 10e-5 M dose; format: functional, Mus musculus; how it was run: as §2
Mus musculus [4] = assay: Initial average tumor weight was measured in mice induced with human mammary carcinoma at a dose of 5.25 mg/Kg; format: functional; how it was run: as §1
[5] = Solubility in water; format: physicochemical; conditions: read-out: S
Mus musculus [6] = assay: Number of survivors after 11 days at a dose of 5.25 mg/Kg tested in 6 mice; format: functional; how it was run: as §1
Mus musculus [7] = assay: Tumor growth or regression measured as Percent treated by control at a dose of 42 mg/Kg to mice with MX-1 xenograft; format: functional
How it was run: (§3)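 Subrenal capsule MX-1 mammary xenograft in mice, run at the National Cancer Institute per NIH Publication No. 84-2635. %T/C = (Δ tumor weight treated / Δ tumor weight control) × 100 where tumors grew. Where tumors regressed, %T/C = (Δ tumor weight treated / initial control tumor weight) × 100.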

Mus musculus [8] = assay: Number of survivors after 11 days at a dose of 42 mg/Kg tested in 5 mice; format: functional; how it was run: as §1
Mus musculus [9] = assay: Final average tumor weight was measured in mice induced with human mammary carcinoma at a dose of 42 mg/Kg; format: functional; how it was run: as §1
Mus musculus [10] = assay: Initial average tumor weight was measured in mice induced with human mammary carcinoma at a dose of 10.5 mg/Kg; format: functional; how it was run: as §1
Mus musculus [11] = assay: Final average tumor weight was measured in mice induced with human mammary carcinoma at a dose of 10.5 mg/Kg; format: functional; how it was run: as §1
Mus musculus [12] = assay: Final average tumor weight was measured in mice induced with human mammary carcinoma at a dose of 5.25 mg/Kg; format: functional; how it was run: as §1
B16 [13] = assay: Relative effect on B16 melanoma cell proliferation was determined [IC50 (taxol)/IC50 (derivative)]; format: functional, Mus musculus
Bos taurus = species on record: Bos taurus; assay: Relative effect on microtubular assembly (Tubulin polymerized by derivative/tubulin polymerized by taxol); format: functional
How it was run: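 Bovine brain tubulin, purified from microtubule-associated proteins by phosphocellulose chromatography, used at 10 μM. Turbidity followed at 350 nm. Polymer pelleted at 200000g, 37 °C, 4 min, depolymerized on ice, and protein measured by Bradford.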

Mus musculus [14] = assay: Antitumor activity of taxoland the derivative against mammary carcinoma xenograft in mice; format: functional
How it was run: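 MX-1 human mammary carcinoma xenograft implanted under the renal capsule in mice. Study run at the National Cancer Institute following NIH Publication No. 84-2635. Tumor weights recorded at the start and at the end. Survivors counted after 11 days. %T/C = (Δ tumor weight treated/Δ tumor weight control) × 100 where the tumor grows, and (Δ tumor weight treated/initial control tumor weight) × 100 where it regresses.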

B16 [15] = assay: Concentration required to inhibit the proliferation of B16 melanoma cells was determined; format: functional, cell-based; conditions: Mus musculus
Mus musculus [16] = assay: Tumor growth or regression measured as Percent treated by control at a dose of 10.5 mg/Kg to mice with MX-1 xenograft; format: functional; how it was run: as §3
Mus musculus [17] = assay: Tumor growth or regression measured as Percent treated by control at a dose of 5.25 mg/Kg to mice with MX-1 xenograft; format: functional; how it was run: as §3
Mus musculus [18] = assay: Number of survivors after 11 days at a dose of 10.5 mg/Kg tested in 6 mice; format: functional; how it was run: as §1

For `CC(=O)O[C@H]1C(=O)[C@]2(C)[C@@H](OC(=O)CN(C)C)C[C@H]3OC[C@@]3(OC(C)=O)[C@H]2[C@H](OC(=O)c2ccccc2)[C@]2(O)C[C@H](OC(=O)[C@H](OC(=O)CN(C)C)[C@@H](NC(=O)c3ccccc3)c3ccccc3)C(C)=C1C2(C)C.CS(=O)(=O)O.CS(=O)(=O)O`, the “Initial average tumor weight” value (Mus musculus [1]) was 0.66 mg, the “Change in cell number” value (B16 [2]) was 137% and the “Change in cell number” value (B16 [3]) was -72%. For the same compound, the “Initial average tumor weight” value (Mus musculus [4]) was 0.71 mg, the solubility [5] was over 8.11 mM and the No. of survivors (Mus musculus [6]) was 6. The T/C (Mus musculus [7]) was 144%, the No. of survivors (Mus musculus [8]) was 4 and the “Final average tumor weight” value (Mus musculus [9]) was 4.35 mg. The “Initial average tumor weight” value (Mus musculus [10]) was 0.59 mg, the “Final average tumor weight” value (Mus musculus [11]) was 5.55 mg and the “Final average tumor weight” value (Mus musculus [12]) was 2.51 mg. It also gave a Relative effect (B16 [13]) of 0.45, a Relative effect (Bos taurus) of 0.42 and a Relative antitumor activity (Mus musculus [14]) of 4. It also gave an IC50 (B16 [15]) of 42 nM, a T/C (Mus musculus [16]) of 193% and a T/C (Mus musculus [17]) of 70%. For the same compound, the No. of survivors (Mus musculus [18]) was 5.
